We go through one molecule from ChEMBL document CHEMBL1140884, “Oligodeoxyribonucleotide-based antagonists for Toll-like receptors 7 and 9” (2009).

Assay [1] concerns the target T1, Toll-like receptor 9 (Mus musculus) (UniProt Q9EQU3).
T1 sequence (whole entry): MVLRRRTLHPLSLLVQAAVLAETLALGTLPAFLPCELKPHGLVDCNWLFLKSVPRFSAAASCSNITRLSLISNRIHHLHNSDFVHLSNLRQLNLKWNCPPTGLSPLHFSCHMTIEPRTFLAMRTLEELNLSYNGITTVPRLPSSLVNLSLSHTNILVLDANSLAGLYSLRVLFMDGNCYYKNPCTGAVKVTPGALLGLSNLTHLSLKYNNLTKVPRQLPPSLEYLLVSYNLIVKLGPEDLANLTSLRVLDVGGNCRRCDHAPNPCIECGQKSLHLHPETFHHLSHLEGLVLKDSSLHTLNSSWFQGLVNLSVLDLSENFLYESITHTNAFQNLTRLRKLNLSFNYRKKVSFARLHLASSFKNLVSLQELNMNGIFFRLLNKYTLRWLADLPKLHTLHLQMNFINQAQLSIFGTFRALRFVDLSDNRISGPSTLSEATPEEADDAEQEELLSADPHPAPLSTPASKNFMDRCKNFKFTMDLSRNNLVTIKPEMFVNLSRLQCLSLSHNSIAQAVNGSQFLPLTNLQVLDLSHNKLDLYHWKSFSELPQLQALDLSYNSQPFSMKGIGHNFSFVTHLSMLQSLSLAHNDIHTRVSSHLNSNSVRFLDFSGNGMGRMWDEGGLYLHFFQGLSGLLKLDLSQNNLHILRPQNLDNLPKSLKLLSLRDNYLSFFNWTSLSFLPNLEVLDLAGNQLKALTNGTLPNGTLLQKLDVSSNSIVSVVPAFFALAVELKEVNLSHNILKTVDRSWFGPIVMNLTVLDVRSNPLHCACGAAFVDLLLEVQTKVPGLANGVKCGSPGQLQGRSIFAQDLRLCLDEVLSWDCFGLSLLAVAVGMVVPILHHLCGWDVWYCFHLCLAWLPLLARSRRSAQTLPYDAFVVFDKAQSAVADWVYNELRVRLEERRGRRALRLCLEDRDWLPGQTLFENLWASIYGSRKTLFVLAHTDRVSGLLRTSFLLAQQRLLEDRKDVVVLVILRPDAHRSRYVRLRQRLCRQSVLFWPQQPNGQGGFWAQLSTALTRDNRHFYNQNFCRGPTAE
As to the kind of experiment: Antagonist activity at mouse TLR9 expressed in HEK293 cells assessed as inhibition of 5'-CTATCTGACGTTCTCTGT-3'-induced NF-kappaB activation by SEAP reporter gene assay. In kind it is functional, cell-based. Put shortly:
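Mouse TLR9-HEK293 cells were transfected with a SEAP reporter for 6 h. They were then stimulated for 18 h with agonist (0.25 or 0.5 µg/mL) plus increasing antagonist concentrations or set agonist:antagonist ratios. Quanti-Blue read-out, reported as % NF-κB activity with agonist alone as 100%.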

The target of assay [2] is T1, Toll-like receptor 9 (Mus musculus). As to the kind of experiment: Agonist activity at TLR9 in mouse J774 cells assessed as of NF-kappaB activation. In kind it is functional, cell-based. A digest of the protocol: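 Murine J774 macrophages grown in DMEM with 10% FBS and plated at 5×10^6 cells/well. Nuclear extracts taken 1 h after agonist addition. NF-κB detected by EMSA on native polyacrylamide gels with autoradiography.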

For assay [3] the target is unchanged. As to the kind of experiment: Antagonist activity at TLR9 in mouse J774 cells assessed as inhibition of 5'-TCTGACRTTCT-X-TCTTRCAGTCT-3'-induced NF-kappaB activation pretreated for 30 mins. In kind it is functional, cell-based. Put shortly: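 J774 cells received antagonist at 5, 10 or 20 µg/mL either 30 min before, together with, or 30 min after TLR9 agonist (1 µg/mL). Nuclear extracts were prepared 1 h after agonist addition and NF-κB was assessed by EMSA.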

The test system of assay [4] is Mus musculus. As to the kind of experiment: Inhibition of 5'-TCTGACRTTCT-X-TCTTRCAGTCT-3'-induced IP10 production in C57BL/6 mouse treated 72 hrs before induction at 10 mg/kg, sc. The class given is functional. To be noted: C57BL/6, sc, route subcutaneous. Put shortly:
(§1)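 Female C57BL/6 mice (n=3) received antagonist 10 mg/kg sc in the right flank. After 72 h, TLR9 agonist 0.25 mg/kg sc was given in the left flank. Serum was taken 2 h after agonist and cytokines/chemokines were measured by Luminex multiplex assay. Representative of at least three experiments.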

Assay [5] has as its system Mus musculus. As to the kind of experiment: Inhibition of 5'-TCTGACRTTCT-X-TCTTRCAGTCT-3'-induced MCP1 production in C57BL/6 mouse treated 72 hrs before induction at 10 mg/kg, sc. Particulars: C57BL/6, sc, route subcutaneous. In kind it is functional. Put shortly: as §1
In assay [6] the test system is Mus musculus. As to the kind of experiment: Inhibition of 5'-TCTGACRTTCT-X-TCTTRCAGTCT-3'-induced IL6 production in C57BL/6 mouse treated 72 hrs before induction at 10 mg/kg, sc. To be noted: C57BL/6, sc, route subcutaneous. In kind it is functional. Put shortly:
as §1

In assay [7] the test system is Mus musculus. As to the kind of experiment: Inhibition of 5'-TCTGACRTTCT-X-TCTTRCAGTCT-3'-induced KC production in C57BL/6 mouse treated 72 hrs before induction at 10 mg/kg, sc. The class given is functional. To be noted: C57BL/6, sc, route subcutaneous. Put shortly: as §1
Assay [8] relates to Mus musculus. Nature of the assay: Inhibition of 5'-TCTGACRTTCT-X-TCTTRCAGTCT-3'-induced MIG production in C57BL/6 mouse treated 72 hrs before induction at 10 mg/kg, sc. The class given is functional. Particulars: C57BL/6, sc, route subcutaneous. Put shortly:
as §1

Assay [9] deals with Mus musculus. Nature of the assay: Inhibition of 5'-UGCUGUUCUG-X-GUCUUGUCGU-5'-induced IL10 production in C57BL/6 mouse treated 72 hrs before induction at 10 mg/kg, sc. In kind it is functional. Particulars: C57BL/6, sc, route subcutaneous. A digest of the protocol:
(§2)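 Female C57BL/6 mice, 6-8 weeks, n = 3, given antagonist 10 mg/kg sc in the right flank. After 72 h, agonist given sc in the left flank: TLR7/8 RNA agonist at 50 mg/kg or TLR9 agonist at 0.25 mg/kg. Serum collected 2 h after agonist by retro-orbital bleeding; cytokines/chemokines by mouse 20-plex Luminex bead assay.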

The test system of assay [10] is Mus musculus. As to the kind of experiment: Inhibition of 5'-UGCUGUUCUG-X-GUCUUGUCGU-5'-induced MCP1 production in C57BL/6 mouse treated 72 hrs before induction at 10 mg/kg, sc. Particulars: C57BL/6, sc, route subcutaneous. The class given is functional. Put shortly:
as §2

In assay [11] the test system is Mus musculus. As to the kind of experiment: Inhibition of 5'-UGCUGUUCUG-X-GUCUUGUCGU-5'-induced IL6 production in C57BL/6 mouse treated 72 hrs before induction at 10 mg/kg, sc. The class given is functional. To be noted: C57BL/6, sc, route subcutaneous. Put shortly:
as §2

For assay [12], the system named is Mus musculus. Nature of the assay: Inhibition of 5'-TCTGACRTTCT-X-TCTTRCAGTCT-3'-induced IL12 production in C57BL/6 mouse treated 72 hrs before induction at 10 mg/kg, sc. Particulars: C57BL/6, sc, route subcutaneous. In kind it is functional. A digest of the protocol:
as §1

Assay [13] deals with T1, Toll-like receptor 9 (Mus musculus). Nature of the assay: Antagonist activity at mouse TLR9 expressed in HEK293 cells assessed as inhibition of 5'-TCTGACRTTCT-X-TCTTRCAGTCT-3'-induced NF-kappaB activation pretreated for 1 hr in presence of increasing levels of 5'-TCTGACRTTCT-X-TCTTRCAGTCT-3'. The class given is functional, cell-based. A digest of the protocol:
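In mouse TLR9-HEK293 cells with SEAP reporter, a fixed 10 µg/mL antagonist was combined with increasing TLR9 agonist concentrations for 18 h. Quanti-Blue SEAP read-out of NF-κB activity.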

The target is the same in assay [14]. As to the kind of experiment: Antagonist activity in mouse J774 cells assessed as inhibition of 5'-UGCUGUUCUG-X-GUCUUGUCGU-5'-induced NF-kappaB activation.

Calls of active or inactive are those of the source. The calls are words filed in the database; no cut-off is given here.

One may read the inhibition in vivo as the percentage by which the read-out fell short of the control. For the molecule `CO[C@@H]1[C@H](OP(=O)(S)OC[C@H]2O[C@@H](n3ccc(N)nc3=O)C[C@@H]2OP(=O)(S)OC[C@H]2O[C@@H](n3ccc4c(=O)[nH]c(N)nc43)C[C@@H]2OP(=O)(S)OC[C@H]2O[C@@H](n3cc(C)c(=O)[nH]c3=O)C[C@@H]2OP(=O)(S)OC[C@H]2O[C@@H](n3cc(C)c(=O)[nH]c3=O)C[C@@H]2OP(=O)(S)OC[C@H]2O[C@@H](n3ccc(N)nc3=O)C[C@@H]2OP(=O)(S)OC[C@H]2O[C@@H](n3cc(C)c(=O)[nH]c3=O)C[C@@H]2OP(=O)(S)OC[C@H]2O[C@@H](n3ccc(N)nc3=O)C[C@@H]2OP(=O)(S)OC[C@H]2O[C@@H](n3cc(C)c(=O)[nH]c3=O)C[C@@H]2OP(=O)(S)OC[C@H]2O[C@@H](n3cnc4c(=O)[nH]c(N)nc43)C[C@@H]2OP(=O)(S)OC[C@H]2O[C@@H](n3cc(C)c(=O)[nH]c3=O)C[C@@H]2O)[C@@H](COP(=O)(S)O[C@H]2[C@@H](OC)[C@H](n3cnc4c(=O)[nH]c(N)nc43)O[C@@H]2COP(=O)(S)O[C@H]2C[C@H](n3cc(C)c(=O)[nH]c3=O)O[C@@H]2COP(=O)(S)O[C@H]2C[C@H](n3ccc(N)nc3=O)O[C@@H]2COP(=O)(S)O[C@H]2C[C@H](n3cc(C)c(=O)[nH]c3=O)O[C@@H]2COP(=O)(S)O[C@H]2C[C@H](n3cnc4c(N)ncnc43)O[C@@H]2COP(=O)(S)O[C@H]2C[C@H](n3cc(C)c(=O)[nH]c3=O)O[C@@H]2COP(=O)(S)O[C@@H]2C[C@@H](n3ccc(N)nc3=O)O[C@H]2CO)O[C@H]1n1cnc2c(N)ncnc21` (some centres undefined), the result in [1] and in [3] was Active. The outcome in assay [2] and in assay [13] was inactive. For the same molecule, the inhibition in vivo at 10 mg/kg in the assay on Mus musculus [4], with Mus musculus [5], with Mus musculus [6], in the assay on Mus musculus [7], in the assay with Mus musculus [8] and with Mus musculus [9] was at least 50% throughout. For the same molecule, the inhibition in vivo at 10 mg/kg with Mus musculus [10], with Mus musculus [11] and in the assay with Mus musculus [12] was at least 50% in each case. Besides, the Activity result in assay [14] was “Dose-dependent effect”.
